ChEMBL document CHEMBL3244366, “Synthesis and biochemical evaluation of inhibitors of estrogen biosynthesis” (J Med Chem, 1978)

Assays:
[1] = target: T1, Aromatase (Homo sapiens, UniProt P11511); experiment: Inhibition of human placental microsomal aromatase assessed as inhibition of [C14]estrone/[C14]estradiol formation using 1.25 uM [C14]androstenedione substrate at 12.5 uM by liquid scintillation counting
T1 sequence (P11511 whole entry): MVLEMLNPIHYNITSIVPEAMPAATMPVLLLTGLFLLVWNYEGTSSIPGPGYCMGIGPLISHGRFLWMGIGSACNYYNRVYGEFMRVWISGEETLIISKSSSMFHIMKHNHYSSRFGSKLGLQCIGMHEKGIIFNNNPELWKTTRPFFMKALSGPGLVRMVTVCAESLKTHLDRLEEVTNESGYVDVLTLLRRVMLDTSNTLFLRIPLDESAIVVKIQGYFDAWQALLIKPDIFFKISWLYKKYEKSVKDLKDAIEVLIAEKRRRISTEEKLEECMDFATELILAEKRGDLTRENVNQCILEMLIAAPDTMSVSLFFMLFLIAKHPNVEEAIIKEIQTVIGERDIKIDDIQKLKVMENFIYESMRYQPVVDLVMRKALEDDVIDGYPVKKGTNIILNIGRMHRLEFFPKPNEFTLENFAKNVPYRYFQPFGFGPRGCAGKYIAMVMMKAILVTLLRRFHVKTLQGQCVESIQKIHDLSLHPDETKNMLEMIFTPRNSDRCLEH
Method in brief: (§1)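 Screen, run in duplicate: [14C]androstenedione 1.25 μM with inhibitor at 6.25 or 12.5 μM, human placental microsomes (0.25 mg protein/3.0 mL), NADPH-generating system (NADP+ 1.71 mM, glucose 6-phosphate 2.85 mM, G6PDH) in 0.1 M phosphate pH 7.0. 5 min preincubation, then 15.0 min at 37 °C; estrogens separated on alumina TLC and counted; expressed as percent inhibition versus uninhibited controls.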

[2] = target: T1, Aromatase; experiment: Inhibition of human placental microsomal aromatase assessed as inhibition of [C14]estrone/[C14]estradiol formation using 1.25 uM [C14]androstenedione substrate at 6.25 uM by liquid scintillation counting; method in brief: as §1
[3] = target: T1, Aromatase; experiment: Competitive inhibition of human placental microsomal aromatase assessed as [C14]estrone/[C14]estradiol formation using [C14]androstenedione substrate by liquid scintillation counting
Method in brief: (§2)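 Twice-washed human term placental microsomes (0.25 mg protein) in 3.5 mL 0.1 M sodium phosphate pH 7.0 with NADP+ 1.71 mM, glucose 6-phosphate 2.85 mM, G6PDH 1.0 unit; [14C]androstenedione 0.075–0.515 μM plus one inhibitor level; 37 °C, 8.0 min (<10% product). Estrogens extracted with ethyl acetate, alumina TLC, counted; duplicates; apparent Ki and inhibition type from weighted Lineweaver-Burk.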

[4] = target: T1, Aromatase; experiment: Apparent inhibition of human placental microsomal aromatase assessed as [C14]estrone/[C14]estradiol formation using 0.075 to 0.515 uM [C14]androstenedione substrate by liquid scintillation counting; settings: read-out: Ki(app); method in brief: as §2

SMILES	inhibition at 12.5 µM [1] [%]	inhibition at 6.25 µM [2] [%]	inhibition (INH) [3]	Ki [4] [nM]
COc1ccc(S[C@@H]2CC3=CC(=O)CC[C@]3(C)[C@H]3CC[C@]4(C)C(=O)CC[C@H]4[C@H]23)cc1	64.9	35.3	–	–
CCCCS[C@@H]1CC2=CC(=O)CC[C@]2(C)[C@H]2CC[C@]3(C)C(=O)CC[C@H]3[C@H]12	74.1	62.4	Active	57
CCN(CC)c1ccc(CS[C@@H]2CC3=CC(=O)CC[C@]3(C)[C@H]3CC[C@]4(C)C(=O)CC[C@H]4[C@H]23)cc1	42.3	45.1	–	–
CCN(CC)c1ccc(CS[C@H]2CC(=O)C=C3CC[C@@H]4[C@H](CC[C@]5(C)C(=O)CC[C@@H]45)[C@]32C)cc1	36.3	32.2	–	–
C[C@]12CCC(=O)C=C1C[C@@H](SCc1ccccc1)[C@@H]1[C@@H]2CC[C@]2(C)C(=O)CC[C@@H]12	84.1	66.7	Active	69
C[C@]12CCC(=O)C=C1C[C@@H](Sc1ccc(N)cc1)[C@@H]1[C@@H]2CC[C@]2(C)C(=O)CC[C@@H]12	95	55.6	Active	18
C[C@@]12C(=CC(=O)C[C@@H]1Sc1ccccc1)CC[C@@H]1[C@@H]2CC[C@]2(C)C(=O)CC[C@@H]12	24.2	21.2	–	–
C[C@]12CCC(=O)C=C1C[C@@H](Sc1ccccc1)[C@@H]1[C@@H]2CC[C@]2(C)C(=O)CC[C@@H]12	46.7	45.3	–	–
C[C@]12CCC(=O)C=C1C[C@@H](SCCc1ccccc1)[C@@H]1[C@@H]2CC[C@]2(C)C(=O)CC[C@@H]12	82.8	75.7	Active	62
C[C@]12CCC(=O)C=C1C[C@@H](SCCCc1ccccc1)[C@@H]1[C@@H]2CC[C@]2(C)C(=O)CC[C@@H]12	66.4	68.4	–	–
C[C@@]12C(=CC(=O)C[C@@H]1SCc1ccccc1)CC[C@@H]1[C@@H]2CC[C@]2(C)C(=O)CC[C@@H]12	15.5	20.8	–	–
CCOC(=O)CS[C@@H]1CC2=CC(=O)CC[C@]2(C)[C@H]2CC[C@]3(C)C(=O)CC[C@H]3[C@H]12	72.4	–	–	–
COc1ccc(CS[C@@H]2CC3=CC(=O)CC[C@]3(C)[C@H]3CC[C@]4(C)C(=O)CC[C@H]4[C@H]23)cc1	63	64	Active	31
